The source of these data is ChEMBL document CHEMBL1138091, “Privileged structure based ligands for melanocortin-4 receptors--aliphatic piperazine derivatives” (Bioorg Med Chem Lett, 2006).

Chain of Melanocortin receptor 4 (P32245 whole entry): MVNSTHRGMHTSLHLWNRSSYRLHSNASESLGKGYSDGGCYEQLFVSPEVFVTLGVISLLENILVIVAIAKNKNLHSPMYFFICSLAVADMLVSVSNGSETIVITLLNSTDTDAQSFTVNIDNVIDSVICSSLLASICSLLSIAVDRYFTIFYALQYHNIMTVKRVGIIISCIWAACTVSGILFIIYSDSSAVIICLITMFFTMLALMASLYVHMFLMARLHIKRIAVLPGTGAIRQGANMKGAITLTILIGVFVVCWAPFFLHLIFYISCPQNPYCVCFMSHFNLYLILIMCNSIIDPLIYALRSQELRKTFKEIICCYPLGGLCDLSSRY

This test deals with Melanocortin receptor 4 (Homo sapiens, UniProt P32245). The experiment in a line: Inhibition of [125I]NDP-alpha-MSH binding to human MC4R transfected in HEK293 cells. Format: cell-based. Put shortly:
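Competition binding against ¹²⁵I-NDP-α-MSH on HEK293 cells stably expressing human MC4 receptor; affinity taken from inhibition of radioligand binding. Each value is the mean of at least two determinations, with the binding assay's average error given as 15%.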
Usually Ki stands for the equilibrium dissociation constant of an inhibitor or competing ligand from its target. Lower therefore signals higher affinity. `CC(C)CC(C1CCCCC1)N1CCN(C(=O)[C@@H](Cc2ccc(Cl)cc2)NC(=O)CC2Cc3ccccc3N2)CC1` (some centres not stated) showed a Ki of 54 nM.

The molecule `CCN(CC)C(=O)C(C1CCCCC1)N1CCN(C(=O)[C@@H](Cc2ccc(Cl)cc2)NC(=O)CC2Cc3ccccc3N2)CC1` (some centres not stated) returned a Ki of 148 nM.

Turning to `CS(=O)(=O)NCC(C1CCCCC1)N1CCN(C(=O)[C@@H](Cc2ccc(Cl)cc2)NC(=O)CC2Cc3ccccc3N2)CC1` (some centres not stated), the affinity, expressed as Ki, was 26 nM.

For `CCN(CC)CC(CC1CCCCC1)N1CCN(C(=O)[C@@H](Cc2ccc(Cl)cc2)NC(=O)[C@H]2Cc3ccccc3CN2)CC1` (some centres not stated), the Ki worked out at 13 nM.

In the case of `O=C(CC1Cc2ccccc2N1)N[C@H](Cc1ccc(Cl)cc1)C(=O)N1CCN(C(C2CCCCC2)C2CCCCC2)CC1` (some centres not stated), the Ki was determined as 35 nM.

`CCN(CC)CC1(N2CCN(C(=O)[C@@H](Cc3ccc(Cl)cc3)NC(=O)[C@H]3Cc4ccccc4CN3)CC2)CCCC1` displayed a Ki of 70 nM.

On to `O=C(CC1Cc2ccccc2N1)N[C@H](Cc1ccc(Cl)cc1)C(=O)N1CCN(C(CC2CCCCC2)CN2CCOCC2)CC1` (some centres not stated), for which the affinity corresponds to a Ki of 10 nM.

On to `CCN(CC)CC(CC1CCCCC1)N1CCN(C(=O)[C@@H](Cc2ccc(Cl)cc2)NC(=O)CC2Cc3ccccc3N2)CC1` (some centres not stated), for which the affinity, expressed as Ki, was 5 nM.

With `CCN(CC)CC(c1ccccc1F)N1CCN(C(=O)[C@@H](Cc2ccc(Cl)cc2)NC(=O)[C@H]2Cc3ccccc3CN2)CC1` (some centres not stated), the Ki was 20 nM.

`O=C(CC1Cc2ccccc2N1)N[C@H](Cc1ccc(Cl)cc1)C(=O)N1CCN(C(CC2CCCCC2)CC2CCCCC2)CC1` (some centres not stated) gave an inhibitory constant (Ki) of 326 nM.

Take `CC(C)CC(CC(C)C)N1CCN(C(=O)[C@@H](Cc2ccc(Cl)cc2)NC(=O)CC2Cc3ccccc3N2)CC1` (some centres not stated): the Ki was determined as 18 nM.

`CCN(CC)CC(C1CCCC1)N1CCN(C(=O)[C@@H](Cc2ccc(Cl)cc2)NC(=O)[C@H]2Cc3ccccc3CN2)CC1` (some centres not stated) registered a Ki of 4 nM.

The molecule `CCN(CC)CC(C1CCCCCC1)N1CCN(C(=O)[C@@H](Cc2ccc(Cl)cc2)NC(=O)[C@H]2Cc3ccccc3CN2)CC1` (some centres not stated) came in with a Ki of 13 nM.

For the molecule `CCN(CC)CC(C1CCCCC1)N1CCN(C(=O)[C@@H](Cc2ccc(Cl)cc2)NC(=O)[C@H]2Cc3ccccc3CN2)CC1` (some centres not stated), the Ki came out at 4 nM.

Molecule `CCN(CC)CC(C)N1CCN(C(=O)[C@@H](Cc2ccc(Cl)cc2)NC(=O)[C@H]2Cc3ccccc3CN2)CC1` (some centres not stated) gave a Ki of 3430 nM.

For the molecule `CCN(CC(C1CCCCC1)N1CCN(C(=O)[C@@H](Cc2ccc(Cl)cc2)NC(=O)n2cc3ccccc3c2)CC1)S(C)(=O)=O` (some centres not stated), the Ki came to 7 nM.

`CCN(CC)CC(C1CCCCC1)N1CCN(C(=O)[C@@H](Cc2ccc(Cl)cc2)NC(=O)CC2Cc3ccccc3N2)CC1` (stereo in doubt; 28) registered a Ki of 3 nM.

In turn, `CCN(CC)CC(C1CCCCC1)N1CCN(C(=O)[C@@H](Cc2ccc(Cl)cc2)NC(=O)CC2Cc3ccccc3N2)CC1` (stereo in doubt; 28a) had a Ki of 3 nM.

Molecule `CCN(CC)CC(C1CCCCC1)N1CCN(C(=O)[C@@H](Cc2ccc(Cl)cc2)NC(=O)CC2Cc3ccccc3N2)CC1` (stereo in doubt; 28b) came in with a Ki of 5 nM.

`CCN(CC(C1CCCCC1)N1CCN(C(=O)[C@@H](Cc2ccc(Cl)cc2)NC(=O)CC2Cc3ccccc3N2)CC1)S(C)(=O)=O` (stereo in doubt; 34) registered an inhibition constant Ki of 3 nM.

`CCN(CC(C1CCCCC1)N1CCN(C(=O)[C@@H](Cc2ccc(Cl)cc2)NC(=O)CC2Cc3ccccc3N2)CC1)S(C)(=O)=O` (stereo in doubt; 34a) returned a Ki of 6 nM.

Molecule `CCN(CC(C1CCCCC1)N1CCN(C(=O)[C@@H](Cc2ccc(Cl)cc2)NC(=O)CC2Cc3ccccc3N2)CC1)C(C)=O` (stereo in doubt; 35) returned a Ki of 8 nM.

With `CCN(CC(C1CCCCC1)N1CCN(C(=O)[C@@H](Cc2ccc(Cl)cc2)NC(=O)CC2Cc3ccccc3N2)CC1)C(C)=O` (stereo in doubt; 35a), the affinity, expressed as Ki, was 2 nM.

Molecule `CCN(CC(C1CCCCC1)N1CCN(C(=O)[C@@H](Cc2ccc(Cl)cc2)NC(=O)CC2Cc3ccccc3N2)CC1)C(C)=O` (stereo in doubt; 35b) showed an inhibitory constant (Ki) of 3 nM.

Molecule `O=C(CC1Cc2ccccc2N1)N[C@H](Cc1ccc(Cl)cc1)C(=O)N1CCN(C(CN2C(=O)CCC2=O)C2CCCCC2)CC1` (stereo in doubt; 36) yielded a Ki of 10 nM.

The molecule `O=C(CC1Cc2ccccc2N1)N[C@H](Cc1ccc(Cl)cc1)C(=O)N1CCN(C(CN2C(=O)CCC2=O)C2CCCCC2)CC1` (stereo in doubt; 36a) registered a Ki of 10 nM.

In turn, `O=C(CC1Cc2ccccc2N1)N[C@H](Cc1ccc(Cl)cc1)C(=O)N1CCN(C(CN2C(=O)CCC2=O)C2CCCCC2)CC1` (stereo in doubt; 36b) gave a Ki of 18 nM.
